Test results published in ChEMBL document CHEMBL1124791, “Structure-activity relationships of the lissoclinamides: cytotoxic cyclic peptides from the ascidian Lissoclinum patella” (J Med Chem, 1990).
Values after ≈ are worked out from the molar mass of the structure shown.

Key:
MRC5CV1 = assay: Concentration required for 50% inhibition of growth by the compound in SV-40 transformed fibroblasts (MRC5CV1); assay type: functional, cell-based; settings: Homo sapiens
Summary of the method: (§1)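 Cells kept in RPMI 1640 with 10% fetal calf serum at 37 °C, 5% CO2, then plated at 1 × 10^4 per 100 μL and left overnight. Exposure to varying concentrations for 1 h, followed by 48 h incubation. MTT (5 mg/mL stock) added for 4 h at 37 °C and formazan dissolved in 0.08 M HCl/2-propanol. Absorbance read at 540 nm against 690 nm reference. Three experiments, eight assays per point.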

[1] = Concentration required for 50% inhibition of growth by the compound in normal peripheral blood lymphocytes; assay type: functional, cell-based, Homo sapiens
Summary of the method: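 Human lymphocytes isolated from whole blood on Ficoll Paque, stimulated with PHA (1 μL/mL) for 72 h and plated at 1 × 10^5/mL. Compounds added over 100 to 0.1 μg/mL. Survival measured after 24 h by MTT colorimetric assay, with formazan dissolved in acidic 2-propanol and absorbance read at 540 nm.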

T-24 = assay: Concentration required for 50% inhibition of growth by the compound in transitional bladder carcinoma T24 cells; assay type: functional, cell-based, Homo sapiens; summary of the method: as §1
[2] = Homo sapiens, T-24, read-out: IC50

## CC(C)C1NC(=O)C2N=C(OC2C)C2CCCN2C(=O)C(Cc2ccccc2)NC(=O)c2csc(n2)C(Cc2ccccc2)NC(=O)c2csc1n2 (stereo not given)
MRC5CV1
  IC50: 15 µg/mL (≈ 20.3 µM)
[1]
  IC50: 20 µg/mL (≈ 27 µM)
T-24; [2]
  IC50: 10 µg/mL (≈ 13.5 µM)

## CC(C)[C@@H]1NC(=O)[C@H]2N=C(O[C@@H]2C)[C@@H]2CCCN2C(=O)[C@H](Cc2ccccc2)NC(=O)[C@@H]2CSC(=N2)[C@H](Cc2ccccc2)NC(=O)[C@@H]2CSC1=N2
MRC5CV1
  IC50: 0.04 µg/mL (≈ 0.0538 µM)
[1]
  IC50: 0.08 µg/mL (≈ 0.108 µM)
T-24; [2]
  IC50: 0.06 µg/mL (≈ 0.0806 µM)

## CC(C)C1NC(=O)C2N=C(OC2C)C2CCCN2C(=O)C(Cc2ccccc2)NC(=O)c2csc(n2)C(Cc2ccccc2)NC(=O)C2CSC1=N2 (stereo in doubt; form 2)
T-24; t-24
  IC50: 0.8 µg/mL (≈ 1.08 µM)

## CC(C)C1NC(=O)C2N=C(OC2C)C2CCCN2C(=O)C(Cc2ccccc2)NC(=O)c2csc(n2)C(Cc2ccccc2)NC(=O)C2CSC1=N2 (stereo in doubt; form 1)
MRC5CV1
  IC50: 1 µg/mL (≈ 1.35 µM)
[1]
  IC50: 8 µg/mL (≈ 10.8 µM)
T-24; t-24
  IC50: 6 µg/mL (≈ 8.09 µM)
